Measurements: ChEMBL document CHEMBL3046550, “Design, synthesis, and insecticidal evaluation of new benzoylureas containing amide and sulfonate groups based on the sulfonylurea receptor protein binding site for diflubenzuron and glibenclamide” (2013)

Experiments:
Format in all cases: functional
Details in all cases: 96 h
[1] = system: Plutella xylostella; test: Larvicidal activity against second-instar larvae of Plutella xylostella (diamondback moth) infected in compound-treated cabbage leaves assessed as mortality at 200 mg/l measured after 4 days
How it was run: (§1)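 Test solutions at the different concentrations were made by dissolving compounds in DMF and adding distilled water.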

[2] = system: Mythimna separata; test: Larvicidal activity against fourth instar larvae of Mythimna separata (Oriental armyworm) infected compound-treated corn leaves assessed as mortality at 50 mg/l measured after 4 days
How it was run: (§2)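 Petri dishes each infested with 10 fourth-instar larvae; percentage mortality scored 4 days after treatment. Three replicates per treatment, with the reported value the mean of the three.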

[3] = system: Mythimna separata; test: Larvicidal activity against fourth instar larvae of Mythimna separata (Oriental armyworm) infected compound-treated corn leaves assessed as mortality at 100 mg/l measured after 4 days; how it was run: as §2
[4] = system: Mythimna separata; test: Larvicidal activity against fourth instar larvae ofMythimna separata (Oriental armyworm) infected compound-treated corn leaves assessed as mortality at 200 mg/l measured after 4 days; how it was run: as §2
[5] = system: Plutella xylostella; test: Larvicidal activity against second-instar larvae of Plutella xylostella (diamondback moth) infected in compound-treated cabbage leaves assessed as mortality at 20 mg/l measured after 4 days; how it was run: as §1
[6] = system: Mythimna separata; test: Larvicidal activity against fourth instar larvae of Mythimna separata (Oriental armyworm) infected compound-treated corn leaves assessed as mortality at 10 mg/l measured after 4 days; how it was run: as §2
[7] = system: Plutella xylostella; test: Larvicidal activity against second-instar larvae of Plutella xylostella (diamondback moth) infected in compound-treated cabbage leaves assessed as mortality at 2 mg/l measured after 4 days; how it was run: as §1
[8] = system: Plutella xylostella; test: Larvicidal activity against second-instar larvae of Plutella xylostella (diamondback moth) infected in compound-treated cabbage leaves assessed as mortality at 5 mg/l measured after 4 days; how it was run: as §1
[9] = system: Mythimna separata; test: Larvicidal activity against fourth instar larvae of Mythimna separata (Oriental armyworm) infected compound-treated corn leaves assessed as mortality at 5 mg/l measured after 4 days; how it was run: as §2
[10] = system: Mythimna separata; test: Larvicidal activity against fourth instar larvae of Mythimna separata (Oriental armyworm) infected compound-treated corn leaves assessed as mortality at 20 mg/l measured after 4 days; how it was run: as §2
[11] = system: Mythimna separata; test: Larvicidal activity against fourth instar larvae of Mythimna separata (Oriental armyworm) infected compound-treated corn leaves assessed as mortality at 1 mg/l measured after 4 days; how it was run: as §2
[12] = system: Mythimna separata; test: Larvicidal activity against fourth instar larvae of Mythimna separata (Oriental armyworm) infected compound-treated corn leaves assessed as mortality at 2.5 mg/l measured after 4 days; how it was run: as §2

SMILES	mortality at 200 µg/mL [1] [%]	mortality at 50 µg/mL [2] [%]	mortality at 100 µg/mL [3] [%]	mortality at 200 µg/mL [4] [%]	further results
O=C(NC(=O)c1c(F)cccc1F)Nc1ccc(S(=O)(=O)OCCF)cc1	20	0	100	100	
O=C(NC(=O)c1c(F)cccc1F)Nc1ccc(C(=O)Nc2ccc(Cl)cc2)cc1	0			0	
O=C(NC(=O)c1c(F)cccc1F)Nc1ccc(S(=O)(=O)Oc2ccc(Cl)cc2)cc1	0			0	
CC(C)(C)c1ccc(CNC(=O)c2ccc(NC(=O)NC(=O)c3c(F)cccc3F)cc2)cc1	0			0	
CCCCNC(=O)c1ccc(NC(=O)NC(=O)c2c(F)cccc2F)cc1	0			0	
CC(C)(C)NC(=O)c1ccc(NC(=O)NC(=O)c2c(F)cccc2F)cc1	0	50	100	100	
O=C(NC(=O)c1c(F)cccc1F)Nc1ccc(S(=O)(=O)OCCCCCl)cc1	20	20	100	100	
O=C(NC(=O)c1c(F)cccc1F)Nc1ccc(S(=O)(=O)OCCCl)cc1	30	40	100	100	
CC(C)N(C(=O)c1ccc(NC(=O)NC(=O)c2c(F)cccc2F)cc1)C(C)C				0	mortality at 20 µg/mL [5]: 100%
O=C(NC(=O)c1c(F)cccc1F)Nc1ccc(C(=O)N2CCOCC2)cc1	0			0	
CCCCCOS(=O)(=O)c1ccc(NC(=O)NC(=O)c2c(F)cccc2F)cc1	30	60	100	100	mortality at 10 µg/mL [6]: 95%
CC1CCC(C(C)C)C(OS(=O)(=O)c2ccc(NC(=O)NC(=O)c3c(F)cccc3F)cc2)C1 (stereo not drawn)	0			0	
O=C(NC(=O)c1c(F)cccc1F)Nc1ccc(S(=O)(=O)OCC(F)(F)F)cc1	100	100	100	100	mortality at 2 µg/mL [7]: 40%; mortality at 5 µg/mL [8]: 90%; mortality at 20 µg/mL [5]: 100%; mortality at 5 µg/mL [9]: 60%; mortality at 10 µg/mL [6]: 100%; mortality at 20 µg/mL [10]: 100%
CN(C(=O)c1ccc(NC(=O)NC(=O)c2c(F)cccc2F)cc1)c1ccc(Cl)cc1	0			0	
O=C(NC(=O)c1c(F)cccc1F)Nc1ccc(CO/N=C(/c2ccc(Cl)cc2)C2CC2)cc1 [FLUCYCLOXURON]					mortality at 1 µg/mL [11]: 10%; mortality at 2.5 µg/mL [12]: 50%; mortality at 5 µg/mL [9]: 90%
O=C(NC(=O)c1c(F)cccc1F)Nc1ccc(S(=O)(=O)OC(C(F)(F)F)C(F)(F)F)cc1	60			0	mortality at 20 µg/mL [5]: 20%
